Structures are written as SMILES. Where only a bound is given, the exact number is not on record here.

A word on the IC50: it is the concentration that gives 50% inhibition. High values mean a need for much substance, low ones inhibition by little substance. The inhibition is the change of the read-out against control, counted positive when it falls.

Assay [1] concerns the target Ribosomal protein S6 kinase beta-2 (Homo sapiens, UniProt Q9UBS0). Briefly: Inhibition of P70S6KB in human HeLa cells lysate pre incubated for 15 mins followed by ATP acyl phosphate probe addition and measured after 10 mins by LC-MS/MS analysis. It is filed as subcellular.
Assay [2] relates to Serine/threonine-protein kinase PLK1 (Homo sapiens), P53350 [UNDEFINED MUTATION]. The experiment in a line: Inhibition of PLK1 splice variant in human HeLa cells lysate at 10 uM pre incubated for 15 mins followed by ADP acyl phosphate probe addition and measured after 10 mins by LC-MS/MS analysis relative to control. It is filed as subcellular. The conditions noted are these: time 25.0 min.

Assay [3] addresses T1, Dual specificity mitogen-activated protein kinase kinase 6 (Homo sapiens) (UniProt P52564).
T1 sequence (whole entry): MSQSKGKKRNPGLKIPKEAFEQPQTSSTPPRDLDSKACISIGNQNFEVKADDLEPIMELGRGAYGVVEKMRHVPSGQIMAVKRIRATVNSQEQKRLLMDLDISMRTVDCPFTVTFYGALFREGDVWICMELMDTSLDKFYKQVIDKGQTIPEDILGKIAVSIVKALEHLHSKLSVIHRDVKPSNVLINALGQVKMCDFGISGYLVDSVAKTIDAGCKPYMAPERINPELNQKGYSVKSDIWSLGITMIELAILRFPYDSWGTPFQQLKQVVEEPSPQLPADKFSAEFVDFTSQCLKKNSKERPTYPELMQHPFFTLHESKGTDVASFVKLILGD
The experiment in a line: Inhibition of MAP2K6 in human HeLa cells lysate at 10 uM pre incubated for 15 mins followed by ADP acyl phosphate probe addition and measured after 10 mins by LC-MS/MS analysis relative to control. It is filed as subcellular. The conditions noted are these: time 25.0 min.

The target of assay [4] is T2, Serine/threonine-protein kinase D3 (Homo sapiens) (UniProt O94806).
T2 sequence (whole entry): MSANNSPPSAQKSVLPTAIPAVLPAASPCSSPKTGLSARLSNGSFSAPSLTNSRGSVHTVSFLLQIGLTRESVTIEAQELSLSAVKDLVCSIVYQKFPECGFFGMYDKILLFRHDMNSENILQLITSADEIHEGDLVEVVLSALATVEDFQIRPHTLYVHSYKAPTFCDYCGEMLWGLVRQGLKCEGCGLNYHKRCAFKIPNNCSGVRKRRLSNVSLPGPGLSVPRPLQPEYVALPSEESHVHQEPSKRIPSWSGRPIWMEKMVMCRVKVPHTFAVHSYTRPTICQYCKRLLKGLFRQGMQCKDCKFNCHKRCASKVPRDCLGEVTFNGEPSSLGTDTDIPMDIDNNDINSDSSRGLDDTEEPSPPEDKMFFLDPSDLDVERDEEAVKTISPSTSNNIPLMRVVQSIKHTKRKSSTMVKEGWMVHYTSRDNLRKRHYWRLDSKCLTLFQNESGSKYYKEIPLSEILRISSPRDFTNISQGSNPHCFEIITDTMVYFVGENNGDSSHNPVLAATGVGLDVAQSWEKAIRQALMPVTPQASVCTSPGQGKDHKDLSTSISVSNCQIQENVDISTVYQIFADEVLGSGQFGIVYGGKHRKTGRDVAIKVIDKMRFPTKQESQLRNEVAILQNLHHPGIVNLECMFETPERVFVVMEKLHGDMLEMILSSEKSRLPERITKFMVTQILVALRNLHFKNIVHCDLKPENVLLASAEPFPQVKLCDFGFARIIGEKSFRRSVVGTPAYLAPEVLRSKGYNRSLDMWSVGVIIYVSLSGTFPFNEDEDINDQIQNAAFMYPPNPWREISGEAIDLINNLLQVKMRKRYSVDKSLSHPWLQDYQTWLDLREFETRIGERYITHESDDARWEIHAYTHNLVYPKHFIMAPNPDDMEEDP
Briefly: Inhibition of PKD3 in human HeLa cells lysate at 10 uM pre incubated for 15 mins followed by ADP acyl phosphate probe addition and measured after 10 mins by LC-MS/MS analysis relative to control. The conditions noted are these: time 25.0 min. It is filed as subcellular.

Assay [5] has as its target Serine/threonine-protein kinase Nek7 (Homo sapiens, UniProt Q8TDX7). The experiment in a line: Inhibition of NEK7 in human HeLa cells lysate at 10 uM pre incubated for 15 mins followed by ADP acyl phosphate probe addition and measured after 10 mins by LC-MS/MS analysis relative to control. The class given is subcellular. The following applies: time 25.0 min.
Assay [6] deals with T3, Dual specificity mitogen-activated protein kinase kinase 3 (Homo sapiens) (UniProt P46734).
T3 sequence (whole entry): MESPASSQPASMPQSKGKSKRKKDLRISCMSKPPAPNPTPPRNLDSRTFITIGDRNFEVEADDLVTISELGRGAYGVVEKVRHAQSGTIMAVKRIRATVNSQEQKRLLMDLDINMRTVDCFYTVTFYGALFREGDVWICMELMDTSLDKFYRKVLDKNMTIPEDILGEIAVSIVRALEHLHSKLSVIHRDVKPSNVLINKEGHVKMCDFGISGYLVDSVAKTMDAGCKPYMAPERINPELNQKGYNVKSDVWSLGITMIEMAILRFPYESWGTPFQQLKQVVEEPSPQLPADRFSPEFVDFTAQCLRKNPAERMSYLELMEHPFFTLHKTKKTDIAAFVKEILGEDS
The experiment in a line: Inhibition of MAP2K3 in human HeLa cells lysate at 10 uM pre incubated for 15 mins followed by ADP acyl phosphate probe addition and measured after 10 mins by LC-MS/MS analysis relative to control. The following applies: time 25.0 min. It is filed as subcellular.

Assay [7] has as its target T4, Aurora kinase A (Homo sapiens) (UniProt O14965).
T4 sequence (whole entry): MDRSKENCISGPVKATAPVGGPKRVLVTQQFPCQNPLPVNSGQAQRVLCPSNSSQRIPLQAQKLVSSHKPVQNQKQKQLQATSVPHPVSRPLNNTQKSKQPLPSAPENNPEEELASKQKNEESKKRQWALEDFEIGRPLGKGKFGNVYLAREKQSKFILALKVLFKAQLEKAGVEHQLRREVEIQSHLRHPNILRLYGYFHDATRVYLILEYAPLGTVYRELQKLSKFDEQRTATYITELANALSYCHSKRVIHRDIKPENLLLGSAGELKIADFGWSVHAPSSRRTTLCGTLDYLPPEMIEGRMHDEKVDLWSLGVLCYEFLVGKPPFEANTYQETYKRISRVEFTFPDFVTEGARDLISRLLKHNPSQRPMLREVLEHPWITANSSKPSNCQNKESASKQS
Briefly: Inhibition of AurA in human HeLa cells lysate at 2 uM pre incubated for 15 mins followed by ATP acyl phosphate probe addition and measured after 10 mins by LC-MS/MS analysis relative to control. The class given is subcellular. The following applies: time 25.0 min. The essentials: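 KiNativ-type profiling in HeLa lysate (5 mg/mL total protein). Lysate preincubated 15 min with inhibitor at 50, 10, 2, 0.8 or 0 μM, then ATP or ADP acylphosphate probe added (5 μM final) for 10 min. Reaction stopped with urea and analysed by targeted MS, using up to four fragment ions per kinase peptide-probe conjugate. % inhibition calculated against untreated lysate. Duplicate reactions.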

Assay [8] in a line: Inhibition of MAP3K5/MAP3K6/MAP3K15 in human HeLa cells lysate at 2 uM pre incubated for 15 mins followed by ATP acyl phosphate probe addition and measured after 10 mins by LC-MS/MS analysis relative to control. The conditions noted are these: 25 min, condition cancer.

Sequence of Serine/threonine-protein kinase PLK1 (Homo sapiens), P53350 [UNDEFINED MUTATION] (P53350 whole entry, looked up, stated change not applied, canonical isoform): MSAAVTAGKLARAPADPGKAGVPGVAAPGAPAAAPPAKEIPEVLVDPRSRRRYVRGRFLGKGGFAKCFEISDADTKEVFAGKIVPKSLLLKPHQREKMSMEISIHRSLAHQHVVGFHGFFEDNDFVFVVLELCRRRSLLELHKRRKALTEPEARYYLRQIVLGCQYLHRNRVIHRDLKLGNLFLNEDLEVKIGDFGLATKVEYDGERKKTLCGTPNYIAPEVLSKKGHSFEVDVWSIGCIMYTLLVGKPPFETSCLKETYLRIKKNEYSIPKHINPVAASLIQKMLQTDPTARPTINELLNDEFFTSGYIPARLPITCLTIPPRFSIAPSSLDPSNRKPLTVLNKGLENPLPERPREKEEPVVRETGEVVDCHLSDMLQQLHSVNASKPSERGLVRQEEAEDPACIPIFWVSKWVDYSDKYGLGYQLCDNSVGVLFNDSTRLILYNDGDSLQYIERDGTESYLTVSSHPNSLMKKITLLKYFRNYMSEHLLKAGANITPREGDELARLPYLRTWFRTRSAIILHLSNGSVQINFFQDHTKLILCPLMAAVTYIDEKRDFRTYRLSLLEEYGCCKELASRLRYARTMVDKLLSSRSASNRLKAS
Sequence of Serine/threonine-protein kinase Nek7 (Q8TDX7 whole entry, looked up): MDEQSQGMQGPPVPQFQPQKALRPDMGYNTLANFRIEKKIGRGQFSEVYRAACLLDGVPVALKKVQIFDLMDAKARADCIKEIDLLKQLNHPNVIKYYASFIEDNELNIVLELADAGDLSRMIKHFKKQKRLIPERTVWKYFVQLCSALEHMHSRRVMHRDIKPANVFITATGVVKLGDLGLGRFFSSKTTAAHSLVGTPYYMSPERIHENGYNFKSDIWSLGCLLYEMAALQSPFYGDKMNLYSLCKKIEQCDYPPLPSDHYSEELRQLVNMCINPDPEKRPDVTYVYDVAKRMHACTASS
Sequence of Ribosomal protein S6 kinase beta-2 (Q9UBS0 whole entry, canonical isoform): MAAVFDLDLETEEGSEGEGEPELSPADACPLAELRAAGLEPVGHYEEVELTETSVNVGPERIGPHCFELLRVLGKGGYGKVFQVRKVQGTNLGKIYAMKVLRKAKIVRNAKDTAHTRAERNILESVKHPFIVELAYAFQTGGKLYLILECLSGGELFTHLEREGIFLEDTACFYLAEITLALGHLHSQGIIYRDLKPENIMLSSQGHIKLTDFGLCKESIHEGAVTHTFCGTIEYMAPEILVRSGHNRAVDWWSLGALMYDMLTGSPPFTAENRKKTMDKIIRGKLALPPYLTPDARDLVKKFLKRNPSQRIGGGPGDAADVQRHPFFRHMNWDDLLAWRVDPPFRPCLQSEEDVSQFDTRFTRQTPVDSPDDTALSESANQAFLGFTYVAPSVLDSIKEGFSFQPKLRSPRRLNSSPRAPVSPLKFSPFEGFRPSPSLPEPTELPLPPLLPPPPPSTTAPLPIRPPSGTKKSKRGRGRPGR

Take `CCOc1cc(N2CCC(O)CC2)ccc1Nc1ncc2c(n1)N(C)c1ccccc1C(=O)N2C`: the IC50 in assay [1] was more than 50 µM. Moreover, the inhibition was 0.8% in assay [2]; 5.6% in assay [3]; -6% in assay [4]; -7.9% in assay [5]; -9.7% in assay [6]; 7.2% in assay [7]. In addition, the inhibition at 2 µM in assay [8] worked out at 2%.

The record behind these values is ChEMBL document CHEMBL5661979, “Pharmacological inhibition of BMK1 suppresses tumor growth through promyelocytic leukemia protein” (Cancer Cell, 2010).
